This note sets out measurements from ChEMBL document CHEMBL4819003, “Optimization of novel oxidative DIMs as Nur77 modulators of the Nur77-Bcl-2 apoptotic pathway” (Eur J Med Chem, 2021).

As usually defined, the IC50 is the concentration that inhibits the measured activity by half. In general, Kd refers to the equilibrium constant for the complex coming apart. Usually AUC(0-t) stands for exposure summed from dosing to a finite time, without extrapolation to infinity.

SMILES strings stand for the structures.

For data set [1], the system named is MDA-MB-231. Nature of the data set: Cytotoxicity against human MDA-MB-231 cells assessed as inhibition of cell growth measured after 24 hrs by MTT assay. In kind it is functional, cell-based. Conditions: MDA-MB-231, 24 h. The procedure, abridged: (§1)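 MTT viability assay, 24 h exposure to a concentration series, 10^4 cells/well. Cancer lines were in DMEM (BT549, MDA-MB-231) or RPMI-1640 (HCT116, SW620) with 10% FBS. MCF10A and NCM460 were in DMEM with 20% FBS and 10 ng/ml EGF. MTT at 5 mg/mL for 4 h at 37 °C, formazan dissolved in DMSO, A490. IC50 from curve fit; mean ± SD, at least 6 experiments.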
For orientation: Tetrazolium dyes change colour on reduction, which living cells bring about.

The test system of data set [2] is BT-549. Nature of the data set: Cytotoxicity against human BT-549 cells assessed as inhibition of cell growth measured after 24 hrs by MTT assay. Conditions: BT-549, 24 h. Format: functional, cell-based. The procedure, abridged:
as §1

The subject of a further data set is MCF-10A. Put plainly: Cytotoxicity against human MCF-10A cells assessed as inhibition of cell growth measured after 24 hrs by MTT assay. In kind it is cell-based. Conditions: Homo sapiens, MCF-10A, 24 h. The procedure, abridged: as §1
Data set [3] has as its system HCT-116. Put plainly: Cytotoxicity against human HCT-116 cells assessed as inhibition of cell growth measured after 24 hrs by MTT assay. Format: functional, cell-based. Conditions: Homo sapiens, HCT-116, 24 h. The procedure, abridged:
as §1

Data set [4] has as its system SW-620. Nature of the data set: Cytotoxicity against human SW-620 cells assessed as inhibition of cell growth measured after 24 hrs by MTT assay. In kind it is functional, cell-based. Conditions: SW-620, 24 h. The procedure, abridged: as §1
A further data set has as its system NCM460. Nature of the data set: Cytotoxicity against human NCM460 cells assessed as inhibition of cell growth measured after 24 hrs by MTT assay. In kind it is cell-based. Conditions: Homo sapiens, NCM460, 24 h. In short, it runs like this: as §1
In data set [5] the test system is MDA-MB-231. Nature of the data set: Induction of apoptosis in human MDA-MB-231 cells assessed as viable cells at 0.5 uM measured after 6 hrs by Annexin V-FITC/PI staining based flow cytometry method (reference value: 98.51%). In kind it is functional. Conditions: read-out: Activity. In short, it runs like this: (§2)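 Cells seeded at 1×10^6 per well and treated with 0.5 µM for 6 h. Floating and adherent cells pooled, stained with Annexin V-FITC for 10 min and propidium iodide for 5 min, then analysed immediately by flow cytometry in FITC and PC5.5 channels. Mean ± SD, n = 3.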

In data set [6] the test system is MDA-MB-231. Put plainly: Induction of apoptosis in human MDA-MB-231 cells assessed as early apoptotic cells at 0.5 uM measured after 6 hrs by Annexin V-FITC/PI staining based flow cytometry method (reference value: 1.27%). In kind it is functional. The procedure, abridged: as §2
Background: In flow cytometry, cells or beads pass a laser one at a time.

Data set [7] deals with MDA-MB-231. Put plainly: Induction of apoptosis in human MDA-MB-231 cells assessed as late apoptotic cells at 0.5 uM measured after 6 hrs by Annexin V-FITC/PI staining based flowcytometry method (reference value: 0.11%). In kind it is functional. The procedure, abridged:
as §2

The test system of data set [8] is MDA-MB-231. Nature of the data set: Induction of apoptosis in human MDA-MB-231 cells assessed as necrotic cells at 0.5 uM measured after 6 hrs by Annexin V-FITC/PI staining based flow cytometry method (reference value: 0.11%). Format: functional. The procedure, abridged:
as §2

For data set [9], the system named is BT-549. Put plainly: Induction of apoptosis in human BT-549 cells assessed as viable cells at 0.5 uM measured after 6 hrs by Annexin V-FITC/PI staining based flow cytometry method (reference value: 98.51%). In kind it is functional. Conditions: read-out: Activity. The procedure, abridged: as §2
The test system of data set [10] is BT-549. Put plainly: Induction of apoptosis in human BT-549 cells assessed as early apoptotic cells at 0.5 uM measured after 6 hrs by Annexin V-FITC/PI staining based flow cytometry method (reference value: 1.27%). Format: functional. The procedure, abridged:
as §2

The subject of data set [11] is BT-549. Nature of the data set: Induction of apoptosis in human BT-549 cells assessed as late apoptotic cells at 0.5 uM measured after 6 hrs by Annexin V-FITC/PI staining based flow cytometry method (reference value: 0.11%). Format: functional. The procedure, abridged:
as §2

Data set [12] concerns BT-549. Nature of the data set: Induction of apoptosis in human BT-549 cells assessed as necrotic cells at 0.5 uM measured after 6 hrs by Annexin V-FITC/PI staining based flow cytometry method (reference value: 0.11%). Format: functional. The procedure, abridged: as §2
Data set [13] relates to HCT-116. Nature of the data set: Induction of apoptosis in human HCT-116 cells assessed as viable cells at 0.5 uM measured after 6 hrs by Annexin V-FITC/PI staining based flow cytometry method (reference value: 98.18%). In kind it is functional. Conditions: read-out: Activity. The procedure, abridged: as §2
For data set [14], the system named is HCT-116. Nature of the data set: Induction of apoptosis in human HCT-116 cells assessed as early apoptotic cells at 0.5 uM measured after 6 hrs by Annexin V-FITC/PI staining based flow cytometry method (reference value: 1.39%). In kind it is functional. In short, it runs like this: as §2
In data set [15] the test system is HCT-116. Nature of the data set: Induction of apoptosis in human HCT-116 cells assessed as late apoptotic cells at 0.5 uM measured after 6 hrs by Annexin V-FITC/PI staining based flow cytometry method (reference value: 0.06%). In kind it is functional. In short, it runs like this:
as §2

The test system of data set [16] is HCT-116. Nature of the data set: Induction of apoptosis in human HCT-116 cells assessed as necrotic cells at 0.5 uM measured after 6 hrs by Annexin V-FITC/PI staining based flow cytometry method (reference value: 0.37%). In kind it is functional. In short, it runs like this:
as §2

Data set [17] relates to SW-620. Nature of the data set: Induction of apoptosis in human SW-620 cells assessed as early apoptotic cells at 0.5 uM measured after 6 hrs by Annexin V-FITC/PI staining based flow cytometry method (reference value: 1.02%). Format: functional.
Data set [18] deals with SW-620. Nature of the data set: Induction of apoptosis in human SW-620 cells assessed as late apoptotic cells at 0.5 uM measured after 6 hrs by Annexin V-FITC/PI staining based flow cytometry method (reference value: 0.05%). Format: functional. In short, it runs like this:
as §2

The test system of data set [19] is SW-620. Put plainly: Induction of apoptosis in human SW-620 cells assessed as necrotic cells at 0.5 uM measured after 6 hrs by Annexin V-FITC/PI staining based flow cytometry method (reference value: 0.26%). Format: functional. In short, it runs like this: as §2
For data set [20], the target named is T1, Nuclear receptor subfamily 4immunitygroup A member 1 (Homo sapiens, UniProt P22736). Put plainly: Binding affinity to recombinant human N-terminal His-tagged Nur77-LBD (367 to 598 residues) expressed in Escherichia coli BL21 DE3 by flourescence quenching assay. The procedure, abridged: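 Human Nur77-LBD (367–598), N-terminal His tag, pET15b in E. coli BL21 DE3, Ni resin purified. Nur77-LBD at 1 µM in PBS in a quartz cell, titrated with compound over 0.01–1 µM at 25 °C. Excitation 280 nm, emission scanned 300–500 nm; peak intensity at 330 nm versus compound concentration fitted to a reported formula for Kd.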

For data set [21], the target named is T1, Nuclear receptor subfamily 4immunitygroup A member 1. Put plainly: Binding affinity to recombinant human N-terminal His-tagged Nur77-LBD (367 to 598 residues) expressed in Escherichia coli BL21 DE3 by surface plasmon resonance assay. In short, it runs like this: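 His-tagged human Nur77-LBD (367–598) from E. coli BL21 DE3, diluted to 0.05 mg/mL in 10 mM NaAc pH 5.0 and amine-coupled to a CM5 chip (~9000 RU). Compounds at 0.01–5 µM in PBS with 0.4% DMSO, 25 °C, 30 µL/min; 150 s association, 420 s dissociation, regeneration with 10 mM glycine-HCl pH 2.5. Reference- and blank-subtracted; Kd from global 1:1 kinetic fit.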
For orientation: In SPR one partner is held on a chip, and binding of the other changes the refractive index at the surface.

Data set [22] can be described thus: AUC (0 to t) in male Sprague-Dawley rat at 5 mg/kg, po measured for 36 hrs by LC-MS/MS analysis. Conditions: in vivo. Set-up: dose 5 mg/kg, time 36 hrs. Format: ADME, organism-based. The procedure, abridged: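 Sprague-Dawley rats (200–220 g), three per sex per route, were dosed at 0.5 mg/kg IV or 5 mg/kg PO in DMSO/Tween-80/water (1:5:94). Heparinized blood was drawn from 5 min to 36 h after IV dosing and from 1 h to 36 h after oral dosing. Plasma was deproteinized with methanol (2% HCl) plus carbamazepine internal standard, measured by LC-MS/MS, and reported as mean ± SD.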

T1 sequence (P22736 whole entry, the tested form may be a part): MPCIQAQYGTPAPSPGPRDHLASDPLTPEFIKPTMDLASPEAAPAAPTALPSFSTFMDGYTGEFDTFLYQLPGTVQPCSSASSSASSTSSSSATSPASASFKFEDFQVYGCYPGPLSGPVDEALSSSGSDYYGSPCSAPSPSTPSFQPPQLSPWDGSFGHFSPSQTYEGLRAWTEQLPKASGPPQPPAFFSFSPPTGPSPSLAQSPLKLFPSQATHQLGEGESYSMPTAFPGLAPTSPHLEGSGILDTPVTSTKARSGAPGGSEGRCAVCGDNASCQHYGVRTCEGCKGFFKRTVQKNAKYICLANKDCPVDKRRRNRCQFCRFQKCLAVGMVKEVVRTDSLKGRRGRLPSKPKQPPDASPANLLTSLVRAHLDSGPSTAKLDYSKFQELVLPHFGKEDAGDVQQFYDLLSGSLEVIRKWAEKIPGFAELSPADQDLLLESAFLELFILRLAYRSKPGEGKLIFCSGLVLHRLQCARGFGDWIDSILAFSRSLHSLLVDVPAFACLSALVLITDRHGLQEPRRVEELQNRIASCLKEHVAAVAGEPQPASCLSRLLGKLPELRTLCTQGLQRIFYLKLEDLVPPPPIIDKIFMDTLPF

Turning to `CS(=O)(=O)[O-].FC(F)(F)c1ccc([C+](c2c[nH]c3ccccc23)c2c[nH]c3ccccc23)cc1`, the IC50 worked out at 0.22 µM in the data set with MDA-MB-231 [1]; 0.17 µM with BT-549 [2]; 4.29 µM in the data set with MCF-10A; 0.27 µM with HCT-116 [3]; 0.18 µM in the data set on SW-620 [4]; 6.84 µM with NCM460. Moreover, the viability at 0.5 µM in the data set on MDA-MB-231 [5] came out at 85.7%; with BT-549 [9], 74%; in the data set with HCT-116 [13] it was 81.6%. Further, the Activity in the data set with MDA-MB-231 [6] is 12.18%; in the data set with MDA-MB-231 [7] it was 0.65%; in the data set on MDA-MB-231 [8], 1.47%; in the data set on BT-549 [10], 20.65%; in the data set on BT-549 [11], 4.21%; in the data set with BT-549 [12], 1.17%. In addition, the Activity was determined as 11.05% with HCT-116 [14]; 3.58% with HCT-116 [15]; 3.81% in the data set with HCT-116 [16]; 12.97% in the data set on SW-620 [17]; 15.18% in the data set with SW-620 [18]; 1.47% with SW-620 [19]. Also, the dissociation constant (Kd) in data set [20] was found to be 0.217 µM; in data set [21] it was 0.11 µM. Moreover, in [22], the AUC(0-t) at 36 h turned out to be 2.25 µg·h/mL.

For the compound `CS(=O)(=O)[O-].Cn1cc([C+](c2ccc(C(F)(F)F)cc2)c2c[nH]c3ccccc23)c2ccccc21`, the concentration for half-maximal inhibition (IC50) amounted to 0.06 µM with MDA-MB-231 [1]; 0.04 µM in the data set with BT-549 [2]; 2.19 µM in the data set with MCF-10A; 0.09 µM with HCT-116 [3]; 0.1 µM in the data set with SW-620 [4]; 4.63 µM in the data set with NCM460. Further, the figures for the viability at 0.5 µM with MDA-MB-231 [5], with BT-549 [9] and in the data set with HCT-116 [13] were 33.7%, 14.4% and 33.3%, respectively. The Activity in the data set on MDA-MB-231 [6] was determined as 62.49%; in the data set on MDA-MB-231 [7], 3.04%; with MDA-MB-231 [8], 0.74%; in the data set on BT-549 [10], 73.75%; with BT-549 [11], 10.97%; in the data set with BT-549 [12] it was 0.88%. For the same compound, the Activity in the data set with HCT-116 [14] is 44.48%; in the data set with HCT-116 [15] it was 19.94%; in the data set on HCT-116 [16], 2.3%; in the data set on SW-620 [17], 29.59%; in the data set with SW-620 [18] it was 62.95%; with SW-620 [19], 0.38%. The results for the Kd in data set [20] and in data set [21] were 0.066 µM and 0.033 µM, respectively.
